A short description of data set [1]: Cytotoxicity against human HCT116 cells assessed as growth inhibition after 48 hrs by MTT assay. Conditions: HCT-116, 48 h. The data set is classed as functional, cell-based. Background: Tetrazolium dyes change colour on reduction, which living cells bring about.
In data set [2] the test system is HeLa. In words: Cytotoxicity against human HeLa cells assessed as growth inhibition after 48 hrs by MTT assay. The format is functional, cell-based.
Data set [3] is described as follows: Cytotoxicity against human U937 cells assessed as growth inhibition after 48 hrs by MTT assay. The format is functional, cell-based. Particulars: U-937, 48 h.
Data set [4] is described as follows: Cytotoxicity against human 3AO cells assessed as growth inhibition after 48 hrs by MTT assay. The data set is classed as functional, cell-based.
Data set [5] deals with HEL. The experiment in a line: Cell cycle arrest in human HEL cells assessed as accumulation at G1 phase at 0.5 uM after 48 hrs by propidium iodide staining-based flow cytometric analysis (reference value: 47.87%). The data set is classed as functional. A general note: Flow cytometry measures light scatter and fluorescence of single cells or particles in a stream.
Data set [6] has as its system HEL. The experiment in a line: Cell cycle arrest in human HEL cells assessed as accumulation at S phase at 0.5 uM after 48 hrs by propidium iodide staining-based flow cytometric analysis (reference value: 46.88%). The format is functional.
Data set [7] deals with HEL. The experiment in a line: animal or person. Particulars: Mus musculus, po, read-out: TGI. The format is functional, Homo sapiens.
The test system of data set [8] is HEL. In words: Antitumor activity against human HEL cells xenografted in BALB/c-nu mouse assessed as inhibition of tumor growth at 100 mg/kg/day, po administered for 21 days measured every 3 days during compound dosing relative to control. The format is functional. Conditions: read-out: TGI. Put shortly:
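HEL s.c. xenografts in male BALB/c-nu mice (6–8 weeks), randomized at ~100 mm³, 6 per group; daily oral dosing for 21 days versus PBS/DMSO vehicle group. […] Student's two-tailed t test, p < 0.05.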
For orientation: In xenograft studies the graft and the host belong to different species.

Data set [9] relates to HEL. In words: Antitumor activity against human HEL cells xenografted in BALB/c-nu mouse assessed as decrease in tumor volume at 120 mg/kg/day, po administered for 21 days measured every 3 days during compound dosing relative to control. The data set is classed as functional.
Data set [10] has as its system Mus musculus. In words: Toxicity in BALB/c-nu mouse xenografted with human HEL cells assessed as effect on liver at 120 mg/kg/day, po administered for 21 days. The format is organism-based. Further details: route oral. Particulars: in vivo, 504 h. In a few lines:
(§1)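 Nude mice bearing HEL xenografts dosed orally 120 mg/kg/day for 21 days, 6 per group, controls on PBS/DMSO vehicle. After treatment, mice sacrificed and dissected to examine internal organs.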

The test system of data set [11] is Mus musculus. In words: Toxicity in BALB/c-nu mouse xenografted with human HEL cells assessed as effect on spleen at 120 mg/kg/day, po administered for 21 days. More on the design: route oral. Particulars: in vivo, 504 h. The data set is classed as organism-based. In a few lines: as §1
The target of data set [12] is Histone deacetylase 3 (Homo sapiens, UniProt O15379). In words: Inhibition of full length human recombinant HDAC3 expressed in baculovirus infected insect S9 cells using Ac-Leu-GlyLys(Ac)-AMC as substrate after 30 mins by fluorescence assay.
Chain of Histone deacetylase 3 (O15379 whole entry): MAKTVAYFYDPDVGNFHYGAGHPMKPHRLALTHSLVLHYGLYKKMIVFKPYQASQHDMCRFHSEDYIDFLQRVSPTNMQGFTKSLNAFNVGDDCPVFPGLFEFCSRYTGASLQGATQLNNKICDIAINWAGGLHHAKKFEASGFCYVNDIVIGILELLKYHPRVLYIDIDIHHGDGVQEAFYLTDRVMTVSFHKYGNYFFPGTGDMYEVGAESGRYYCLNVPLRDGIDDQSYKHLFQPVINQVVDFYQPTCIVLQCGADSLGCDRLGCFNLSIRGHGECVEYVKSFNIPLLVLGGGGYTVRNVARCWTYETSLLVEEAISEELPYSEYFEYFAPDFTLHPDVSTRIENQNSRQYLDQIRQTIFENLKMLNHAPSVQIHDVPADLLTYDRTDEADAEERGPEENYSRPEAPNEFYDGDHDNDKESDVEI
Data set [13] has as its target Histone deacetylase 4 (Homo sapiens, UniProt P56524). The experiment in a line: Inhibition of human recombinant HDAC4 expressed in baculovirus infected insect S9 cells using Ac-Leu-GlyLys(Tfa)-AMC as substrate after 30 mins by fluorescence assay.
The target of data set [14] is T1, Histone deacetylase 8 (Homo sapiens, UniProt Q9BY41).
T1 sequence (Q9BY41 whole entry): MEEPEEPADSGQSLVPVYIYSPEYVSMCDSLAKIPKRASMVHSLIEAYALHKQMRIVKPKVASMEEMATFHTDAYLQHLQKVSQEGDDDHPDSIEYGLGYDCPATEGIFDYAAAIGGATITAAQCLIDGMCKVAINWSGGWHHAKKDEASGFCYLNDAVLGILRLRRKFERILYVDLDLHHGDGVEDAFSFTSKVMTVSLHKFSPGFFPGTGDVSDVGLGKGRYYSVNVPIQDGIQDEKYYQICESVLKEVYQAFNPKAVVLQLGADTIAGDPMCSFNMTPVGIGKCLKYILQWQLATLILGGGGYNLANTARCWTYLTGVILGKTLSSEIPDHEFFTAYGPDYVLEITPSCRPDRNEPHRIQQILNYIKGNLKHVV
In words: Inhibition of full length human recombinant HDAC8 expressed in baculovirus infected insect S9 cells using Ac-Leu-GlyLys(Tfa)-AMC as substrate after 30 mins by fluorescence assay.

The target of data set [15] is T2, Protein deacetylase HDAC6 (Homo sapiens) (UniProt Q9UBN7).
T2 sequence (whole entry): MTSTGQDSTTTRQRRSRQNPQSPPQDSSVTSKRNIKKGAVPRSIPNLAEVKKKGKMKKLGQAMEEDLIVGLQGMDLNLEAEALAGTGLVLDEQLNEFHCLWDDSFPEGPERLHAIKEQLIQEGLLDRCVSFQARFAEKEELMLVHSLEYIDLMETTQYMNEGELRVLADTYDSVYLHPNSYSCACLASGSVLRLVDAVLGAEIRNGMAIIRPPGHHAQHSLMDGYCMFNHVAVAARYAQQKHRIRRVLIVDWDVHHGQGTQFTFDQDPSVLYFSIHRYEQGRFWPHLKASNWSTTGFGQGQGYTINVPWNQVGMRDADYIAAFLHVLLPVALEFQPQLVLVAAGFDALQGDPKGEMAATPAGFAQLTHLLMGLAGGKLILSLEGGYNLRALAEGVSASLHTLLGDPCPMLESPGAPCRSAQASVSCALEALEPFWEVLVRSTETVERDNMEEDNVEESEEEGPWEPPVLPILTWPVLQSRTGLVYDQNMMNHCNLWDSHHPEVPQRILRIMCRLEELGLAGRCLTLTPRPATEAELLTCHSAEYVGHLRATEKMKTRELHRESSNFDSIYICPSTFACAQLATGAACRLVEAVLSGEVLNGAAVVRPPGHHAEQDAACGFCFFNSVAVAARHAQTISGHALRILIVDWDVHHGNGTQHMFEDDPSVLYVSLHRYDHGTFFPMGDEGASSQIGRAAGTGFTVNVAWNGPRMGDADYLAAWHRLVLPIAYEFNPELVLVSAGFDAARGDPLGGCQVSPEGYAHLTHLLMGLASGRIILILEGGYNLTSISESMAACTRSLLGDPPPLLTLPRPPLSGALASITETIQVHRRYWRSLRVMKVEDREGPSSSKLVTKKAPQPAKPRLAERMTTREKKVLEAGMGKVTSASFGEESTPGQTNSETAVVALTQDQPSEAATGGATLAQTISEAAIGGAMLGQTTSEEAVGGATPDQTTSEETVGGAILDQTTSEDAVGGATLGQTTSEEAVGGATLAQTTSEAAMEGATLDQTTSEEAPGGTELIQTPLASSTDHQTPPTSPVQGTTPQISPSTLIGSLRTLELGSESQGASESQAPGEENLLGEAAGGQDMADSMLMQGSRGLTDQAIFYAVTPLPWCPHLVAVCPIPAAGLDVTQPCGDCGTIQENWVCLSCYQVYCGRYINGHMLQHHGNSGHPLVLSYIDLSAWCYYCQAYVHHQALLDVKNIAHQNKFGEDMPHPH
Particulars: MV4-11, 12.5 nM.

The target of data set [16] is Histone deacetylase 2 (Homo sapiens) (UniProt Q92769). Particulars: MV4-11, 12.5 to 200 nM.
Chain of Histone deacetylase 2 (Homo sapiens) (Q92769 whole entry): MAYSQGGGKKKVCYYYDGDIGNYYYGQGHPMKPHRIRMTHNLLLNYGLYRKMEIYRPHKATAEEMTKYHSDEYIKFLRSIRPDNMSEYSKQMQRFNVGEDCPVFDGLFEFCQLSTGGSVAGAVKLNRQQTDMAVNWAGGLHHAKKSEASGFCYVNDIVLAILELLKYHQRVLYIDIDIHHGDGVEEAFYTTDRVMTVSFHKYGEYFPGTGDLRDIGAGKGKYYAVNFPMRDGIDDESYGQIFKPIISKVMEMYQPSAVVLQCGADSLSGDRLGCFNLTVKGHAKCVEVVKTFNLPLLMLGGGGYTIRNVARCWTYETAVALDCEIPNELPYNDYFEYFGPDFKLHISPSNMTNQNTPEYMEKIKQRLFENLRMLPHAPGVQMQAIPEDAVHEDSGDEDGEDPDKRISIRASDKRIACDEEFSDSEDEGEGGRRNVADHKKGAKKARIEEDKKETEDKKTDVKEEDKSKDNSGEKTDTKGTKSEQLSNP

Activity calls are given as the source filed them. The calls are words filed in the database; no cut-off is given here.

What is called IC50 is the midpoint of a concentration-inhibition curve. Usually T/C stands for the result in the treated group divided by that in the control group, in per cent.

Chain of Histone deacetylase 4 (P56524 whole entry): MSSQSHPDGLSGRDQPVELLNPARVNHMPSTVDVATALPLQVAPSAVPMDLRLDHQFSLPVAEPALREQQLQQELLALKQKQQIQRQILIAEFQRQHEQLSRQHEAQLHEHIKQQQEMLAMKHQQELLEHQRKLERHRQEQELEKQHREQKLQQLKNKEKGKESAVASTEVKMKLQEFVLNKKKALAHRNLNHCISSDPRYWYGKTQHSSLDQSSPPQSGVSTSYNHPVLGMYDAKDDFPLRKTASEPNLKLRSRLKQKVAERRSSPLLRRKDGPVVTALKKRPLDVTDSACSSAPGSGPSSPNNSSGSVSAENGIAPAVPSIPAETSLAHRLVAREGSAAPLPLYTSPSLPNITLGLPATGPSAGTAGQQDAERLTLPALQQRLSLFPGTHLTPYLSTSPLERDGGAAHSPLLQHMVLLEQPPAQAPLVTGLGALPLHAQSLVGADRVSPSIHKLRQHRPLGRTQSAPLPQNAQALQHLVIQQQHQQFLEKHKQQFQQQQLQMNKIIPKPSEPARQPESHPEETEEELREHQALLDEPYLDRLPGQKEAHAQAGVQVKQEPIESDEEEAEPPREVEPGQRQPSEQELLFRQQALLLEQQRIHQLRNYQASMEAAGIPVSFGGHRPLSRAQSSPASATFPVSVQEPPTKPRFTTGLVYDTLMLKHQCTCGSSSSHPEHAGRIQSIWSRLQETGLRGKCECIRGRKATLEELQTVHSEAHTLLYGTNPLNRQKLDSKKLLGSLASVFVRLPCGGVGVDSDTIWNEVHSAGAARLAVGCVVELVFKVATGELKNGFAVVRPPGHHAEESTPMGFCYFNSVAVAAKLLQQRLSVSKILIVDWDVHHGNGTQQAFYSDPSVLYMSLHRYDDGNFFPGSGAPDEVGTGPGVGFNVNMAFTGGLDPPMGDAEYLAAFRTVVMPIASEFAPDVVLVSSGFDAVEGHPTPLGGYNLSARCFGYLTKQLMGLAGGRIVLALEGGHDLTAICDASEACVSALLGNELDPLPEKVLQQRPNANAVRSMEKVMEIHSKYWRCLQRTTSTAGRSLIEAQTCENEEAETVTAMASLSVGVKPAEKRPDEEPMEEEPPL

In the case of `O=C(CCCCCOc1no[n+]([O-])c1S(=O)(=O)c1ccccc1)NO`, the IC50 came to 1510 nM in data set [1]; 1550 nM in data set [2]; 3100 nM in data set [3]; 5840 nM in [4]; 532 nM in [12]; 30 nM in data set [13]. The IC50 in data set [14] was found to be 343 nM. The Activity in [5] is given as 90.24%; in [6], 9.31%; in data set [10], “Non-toxic”; in data set [11], “Non-toxic”. Besides, in data set [7], the inhibition in vivo at 120 mg/kg/day turned out to be 48%. Also, the inhibition in vivo at 100 mg/kg/day in data set [8] was 38%. Besides, the T/C in data set [9] came out at 39%. For the same compound, the inhibition result in data set [15] and in [16] was “Active” each time.
